From PubChem
The list is not random: actives were taken first. Their share in the collection is about 2.3%.
SR-BI uptake up: SR-BI HDL lipid transfer activation; actives 0.096% (n = 320,000); activation, % at 12.5 µM; CHO ldlA[mSR-BI] cells, DiI-HDL uptake fluorescence, 3 h; 100 = double the neutral-control signal;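 active means mean replicate activation of at least 60% and every replicate at or above 60%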
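System: CHO ldlA[mSR-BI] cells / Medium: HEPES-buffered (25 mM, pH 7.4) F12 plus 0.5% BSA / Probe or stimulus: labelled HDL, 10 µg/mL / Doses: single compound concentration, delivered by pin transfer / Schedule: 3 h, 37 °C / Measured by: DiI fluorescence, bottom read / Measure: cell-associated DiI fluorescence as measure of HDL uptake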
ATG4B inhibitor: blocks human ATG4B protease cleavage of LC3 substrate | ATG4B cleavage of LC3-PLA2, NBD-HPC fluorescence, 1 h | inhibition, % at 8.33 µM | actives 0.51% (n = 340,000); in the data active means inhibition above about 40%
Target sequence (Q9Y4P1 whole entry, looked up): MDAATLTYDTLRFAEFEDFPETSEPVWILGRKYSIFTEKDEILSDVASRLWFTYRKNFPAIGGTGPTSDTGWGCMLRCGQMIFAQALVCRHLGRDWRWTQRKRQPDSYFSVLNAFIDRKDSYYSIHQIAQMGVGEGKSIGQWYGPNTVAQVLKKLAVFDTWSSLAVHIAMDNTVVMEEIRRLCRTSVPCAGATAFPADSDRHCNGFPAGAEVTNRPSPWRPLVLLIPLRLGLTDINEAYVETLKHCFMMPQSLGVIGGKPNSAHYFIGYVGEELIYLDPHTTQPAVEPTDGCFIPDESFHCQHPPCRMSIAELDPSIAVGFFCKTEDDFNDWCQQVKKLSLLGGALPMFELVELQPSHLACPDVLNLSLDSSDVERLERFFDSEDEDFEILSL
SR-BI HDL uptake: blocks mouse SR-BI lipid uptake from DiI-HDL. Q61009. ldlA[mSR-BI] CHO cells, DiI-HDL uptake fluorescence, 3 h. inhibition, % at 12.5 µM. actives 0.96% (n = 320,000). AID 488896;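 active means mean replicate inhibition of at least 70% and a set share of replicates each scoring 70 or more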
CAL PDZ FP-1: blocks peptide binding to human CAL PDZ domain. inhibition, % at 20 µM. purified CAL PDZ, TMR-peptide fluorescence polarization, 1 h. actives 0.02% (n = 330,000). Q9HD26;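 active means highest replicate inhibition of at least 40%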
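Test system: purified CerCALP PDZ construct; Compound dosing: one concentration, 20 µM compound; Also added: TMR-labelled reporter peptide T*-PRC34 bound in PDZ groove; Read-out: inhibition from polarization loss; Controls: unlabelled peptide and DMSO controls; Signal: FP readout, S and P plane fluorescence; Incubation: 1 h at RT.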
CAL PDZ FP-2: blocks peptide binding to the human CAL PDZ domain; actives 0.92% (n = 300,000); AID 602252; purified CAL PDZ, TMR-peptide fluorescence polarization, 1 h; inhibition, % at 24.9 µM;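 active means mean inhibition of at least 30% with at least half of replicates also reaching 30%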
ATG4B conf: confirmation of human ATG4B inhibitors | ATG4B protease fluorescent substrate cleavage assay | AID 504757 | shares compounds with ATG4B inhibitor | inhibition, % at 8.33 µM | actives 92% (n = 320); in the data active means inhibition above about 39%
PLA2 ctr: inhibits human PLA2, flagging false ATG4B inhibitors; shares compounds with ATG4B inhibitor; purified PLA2, NBD-C6-HPC fluorescence, 45 min; inhibition, % at 8.33 µM; actives 66% (n = 1,600); AID 588402; in the data active means inhibition above about 50%
Target sequence (P04054 whole entry, looked up): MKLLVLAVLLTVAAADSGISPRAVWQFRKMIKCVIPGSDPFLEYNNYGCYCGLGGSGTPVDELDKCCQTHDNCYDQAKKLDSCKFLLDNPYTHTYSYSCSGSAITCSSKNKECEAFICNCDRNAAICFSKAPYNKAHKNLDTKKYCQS
Large screens that a line does not name were inactive (follow-up assays come after a bar, where shown).

COc1ccc(-n2nc(C(=O)O)cc2-c2ccccc2)cc1	none
Cc1c(Cl)cccc1NC(=O)COC(=O)CCc1nc2ccccc2n1-c1ccccc1	ATG4B inhibitor 50 | PLA2 ctr 53
Cc1cccc(NC(=S)N2CCC(NC(=O)C3CCCCC3)CC2)c1	none
CC(C)CC(=O)Nc1nnc(S(=O)(=O)Nc2ccccc2)s1	none
O=C(Nc1sc(-c2ccccc2)cc1C(=O)O)c1ccccc1	ATG4B inhibitor 67.7 | PLA2 ctr 81.0
Cc1ccc(C(=O)NC(=S)Nc2ccccc2N2CCCC2)cc1[N+](=O)[O-]	ATG4B inhibitor 42 | PLA2 ctr inactive
CCSc1nnc(NC(=O)CSc2nnc(Cc3cccn3C)n2CCc2ccccc2)s1	ATG4B inhibitor 58 | PLA2 ctr 52
Cc1ccccc1NC(=S)NCCSc1ccc(Cl)cc1	ATG4B inhibitor 45 | PLA2 ctr 51
Cc1cccc(C)c1OCc1cc(C(=O)N2CC3C[C@@H]4CC2C[C@H](C3)C4)no1	ATG4B inhibitor 51.8 | PLA2 ctr 68.8
CCn1c(SCC(=O)Nc2oc(-c3ccccc3)c(-c3ccccc3)c2C#N)nnc1-c1ccco1	ATG4B inhibitor 61.1 (no result: CAL PDZ FP-1) | PLA2 ctr 67.9
O=C(O)Cc1sc(NC2CCCCC2)nc1-c1ccc(Cl)cc1	ATG4B inhibitor 54 | ATG4B conf 65 | PLA2 ctr inactive
Oc1ccc(Br)cc1-c1cc(-c2ccccc2Cl)[nH]n1	none
Cc1cccc(NC(=S)NCCSc2ccc(Cl)cc2)c1	ATG4B inhibitor 51 | PLA2 ctr 64
Cc1nc2c(C(=O)NCc3ccccc3Cl)c[nH]n2c(=O)c1Cl	ATG4B inhibitor 49.3 | ATG4B conf 61.8 | PLA2 ctr inactive
O=c1cc(-c2ccc(O)c(-c3c(O)cc(O)c4c(=O)cc(-c5ccc(O)cc5)oc34)c2)oc2cc(O)cc(O)c12	ATG4B inhibitor 81.5 | PLA2 ctr 76.2
CNc1nc(OC)nc(N(C#N)CN2C(=O)c3ccccc3S2(=O)=O)n1	none
COc1ccc(CC(=O)NCCc2ccc(OC)c(OC)c2)cc1	none
CCOc1ccc(NC(=O)c2ccc3c(c2)N(Cc2ccc(F)cc2)C(=O)CS3=O)cc1 (configuration not stated)	none
O=C(c1ccc(Cl)c(S(=O)(=O)Nc2ccccc2C(=O)N2CCc3ccccc3C2)c1)N1CCc2ccccc2C1	ATG4B inhibitor 48 | ATG4B conf 62 | PLA2 ctr inactive
CCCc1cc(=O)n2nc(N3CCC(C(=O)Nc4cccc(C(C)=O)c4)CC3)sc2n1	none (no result: CAL PDZ FP-2)
COc1ccc(-c2cc3cc(OC)c(OC)cc3c(C)n2)cc1C	none (no result: SR-BI uptake up, SR-BI HDL uptake)
CC1Oc2ccccc2N(CC(=O)NC2CCCCC2)C1=O (configuration not stated)	none
COc1ccccc1CNC(=O)CC12CC3CC(CC(Br)(C3)C1)C2	none (no result: SR-BI uptake up, SR-BI HDL uptake)
O=C(CNCCc1ccc(Cl)cc1Cl)NCc1ccco1	ATG4B inhibitor 41 | ATG4B conf 66 | PLA2 ctr inactive
CC(C)(C)c1ccc2c(c1)C(=O)c1ccccc1C2=O	ATG4B inhibitor 45 | ATG4B conf 67 | PLA2 ctr inactive
Cc1noc(/C=C/c2ccco2)c1S(=O)(=O)N1CCC(C(=O)N2c3ccccc3CC2C)CC1 (configuration not stated)	ATG4B inhibitor 48 | PLA2 ctr 76
O=C(OCC1CCC=CO1)C1CCC=CO1 (configuration not stated)	none
COc1ccccc1C(=O)Oc1ccc(C(C)(C)C)cc1	ATG4B inhibitor 42.4 | PLA2 ctr 50.3
Cc1cccc(C)c1OCc1cc(C(=O)N2CCN(c3ccccn3)CC2)no1	ATG4B inhibitor 57.0 | PLA2 ctr 53.0
COc1cc(OC)cc(-c2nc3ccccc3c(=O)n2OC(=O)c2ccccc2C)c1	ATG4B inhibitor 45 | ATG4B conf 67 | PLA2 ctr inactive
Cc1c(C(=O)O)cccc1-c1ccc(/C=N/n2cnnc2)o1	none
CCOC(=O)C1=C(C)NC(=S)N(C=O)C1c1ccccc1 (configuration not stated)	none
CCCCc1nc2cc(C(=O)N3CCCCC3CCNC(C)=O)ccc2o1 (configuration not stated)	none
N=C1SC(CC(=O)Nc2ccc([N+](=O)[O-])cc2)C(=O)N1c1ccccc1 (configuration not stated)	none (no result: CAL PDZ FP-2)
CCOC(=O)C1=C(C)N=c2s/c(=C/c3cccc([N+](=O)[O-])c3O)c(=O)n2C1c1cc(OC)c(OC)c(OC)c1 (configuration not stated)	none (no result: CAL PDZ FP-1)
COc1cccc(-c2cc(C(=O)NCc3ccco3)no2)c1	none (no result: CAL PDZ FP-2)
Cc1cccc(/C=C/c2onc(C)c2S(=O)(=O)N2CCC(C(=O)N3CCCCCC3)CC2)c1	ATG4B inhibitor 40 (no result: SR-BI uptake up, SR-BI HDL uptake) | PLA2 ctr 52
Cc1c(C(=O)O)cccc1-c1ccc(/C=N/Nc2ccc(Br)cc2)o1	ATG4B inhibitor 48 | PLA2 ctr inactive
COc1ccc2sc(-c3ccc(SC)cc3)c(C#CC(C)(C)O)c2c1	none
COc1ccc(CC(=O)NNS(=O)(=O)c2ccccc2[N+](=O)[O-])cc1OC	none
O=C(c1ccccc1)c1cnc(Nc2ccccc2Cl)s1	ATG4B inhibitor 44 (no result: CAL PDZ FP-2) | ATG4B conf 65 | PLA2 ctr inactive
CCOC(=O)C1=C(CS(=O)(=O)c2ccccc2)NC(=O)NC1c1cc(OC)c(O)c(OC)c1 (configuration not stated)	none
COc1cc(NS(=O)(=O)c2ccc(Nc3nc(-c4cccc([N+](=O)[O-])c4)cs3)cc2)nc(OC)n1	ATG4B inhibitor 45 | ATG4B conf 78 | PLA2 ctr inactive
O=C(Nc1c(F)cccc1F)c1ccc2c(c1)CCN2S(=O)(=O)c1ccccc1	ATG4B inhibitor 69 | PLA2 ctr 69
Cc1ccc(-n2cccc2/C=C2\C(=N)N3N=C(c4ccco4)SC3=NC2=O)cc1	ATG4B inhibitor 78.1 | PLA2 ctr 62.0
Cc1ccc(C)c(NC(=S)NCCSc2ccc(Cl)cc2)c1	none
Cc1nc2c(C(=O)NCc3ccccc3)c[nH]n2c(=O)c1Cl	none
CC(=O)c1cccc(S(=O)(=O)N2CCCC(c3nc4c(nnn4Cc4ccccc4Cl)c(=O)[nH]3)C2)c1 (configuration not stated)	none
Cc1ccc(S(=O)(=O)Oc2ccc(/C=C3\C(=N)N4N=C(S(C)(=O)=O)SC4=NC3=O)cc2)cc1	ATG4B inhibitor 66.3 (no result: CAL PDZ FP-2) | PLA2 ctr 76.9
Cc1ccc(-c2cc(NC(=O)c3ccccc3[N+](=O)[O-])n[nH]2)cc1	none
